In the RNAGym collection of RNA variant scans (doi:10.1002/anie.201605470):

B1: Osa-1-4 twister ribozyme (parent)
chain: CCGCCUAACACUGCCAAUGCCGGUCCCAAGCCCGGAUAAAAGUGGAGGGGGCGG

Variants of: B1
Assay: self-cleavage, relative activity (ratio to wild type); higher = more cleavage; co-transcriptional
Outline: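 A DNA template encoding a 54-nucleotide twister ribozyme from Oryza sativa was made so that each of the 48 positions downstream of the cleavage site carried 97 % wild-type base and 1 % of each other base. Transcription in vitro ran for 2 h at 37 °C, during which the ribozyme could cleave itself. Reverse transcription used a template-switching oligonucleotide, and the products were PCR-amplified and deep-sequenced. Each read was scored as cleaved or uncleaved by whether upstream sequence was present, and relative activity is the fraction cleaved normalised to wild type.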

Point of comparison: CCGCCUAACACUACCAAUGCCGGUCCCAAGCCCGGAUAGAAGUGGAGGGGGCGG, self-cleavage 0.07. Against it:
- CCGCCUAAUACUGCCAAUGCCGGUCCCAAGCCCGGAUAGAAGUGGAGGGGGCGG — higher, 0.73
- CCGCCUAAAACUGCCAAUGCCGGUCCCAAGCCCGGAUAGAAGUGGAGGGGGCGG — higher, 0.39
- CCGCCUAACACUGCCAAUGCCGGUCCCAAGCCCGGAUAGAAGUGGAGGCGGCGG — higher, 0.08
- CCGCCUAACACUGCCAAUGCCGGUCCCAAGCCCGGAUAGAAGUGGAGGUGGCGG — higher, 0.1
- CCGCCUAACACUGCCAAUGCCGGUCCCAAGCCCGGAUAGAAGUGGAGGAGGCGG — higher, 0.26
- CCGCCUAACACUGCCAAUGCCGGUCCCAAGCCCGGAUAGAAGUGGAGGGGGCUG — higher, 0.2
- CCGCCUAACACUGCCAAUGCCGGUCCCAAGCCCGGAUAGAAGUGGAGGGGGCCG — higher, 0.08
- CCGCCUAACACUGCCAAUGCCGGUCCCAAGCCCGGAUAGAAGUGGAGGGGGCAG — higher, 0.55
- CCGCCUAACACUGCCAAUGCAGGUCCCAAGCCCGGAUAGAAGUGGAGGGGGCGG — higher, 0.55
- CCGCCUAACACUGCCAAUGCUGGUCCCAAGCCCGGAUAGAAGUGGAGGGGGCGG — higher, 1.01
- CCGCCUAACACUGCCAAUGCGGGUCCCAAGCCCGGAUAGAAGUGGAGGGGGCGG — higher, 0.08
- CCGCCUAACACUGCCAAUGCCGUUCCCAAGCCCGGAUAGAAGUGGAGGGGGCGG — the same, 0.07
- CCGCCUAACACUGCCAAUGCCGAUCCCAAGCCCGGAUAGAAGUGGAGGGGGCGG — higher, 0.2
- CCGCCUAACACUGCCAAUGCCGCUCCCAAGCCCGGAUAGAAGUGGAGGGGGCGG — the same, 0.07
- CCGCCUAACACUGCCAAUGCCGGUCCCAAGCCCGGAUAGAAGUGGAGGGGACGG — higher, 0.67
- CCGCCUAACACUGCCAAUGCCGGUCCCAAGCCCGGAUAGAAGUGGAGGGGUCGG — higher, 0.3
- CCGCCUAACACUGCCAAUGCCGGUCCCAAGCCCGGAUAGAAGUGGAGGGGCCGG — higher, 0.09
- CCGCCUAACACUGGCAAUGCCGGUCCCAAGCCCGGAUAGAAGUGGAGGGGGCGG — higher, 0.12
- CCGCCUAACACUGUCAAUGCCGGUCCCAAGCCCGGAUAGAAGUGGAGGGGGCGG — higher, 0.11
- CCGCCUAACACUGACAAUGCCGGUCCCAAGCCCGGAUAGAAGUGGAGGGGGCGG — higher, 0.08
- CCGCCUAACACUUCCAAUGCCGGUCCCAAGCCCGGAUAGAAGUGGAGGGGGCGG — lower, 0.03
- CCGCCUAACACUCCCAAUGCCGGUCCCAAGCCCGGAUAGAAGUGGAGGGGGCGG — lower, 0.03
- CCGCCUAACACUGCCAAUGCCGGUCCCAAGCCCGGAUAGUAGUGGAGGGGGCGG — higher, 0.16
- CCGCCUAACACUGCCAAUGCCGGUCCCAAGCCCGGAUAGGAGUGGAGGGGGCGG — higher, 0.36
- CCGCCUAACACUGCCAAUGCCGGUCCCAAGCCCGUAUAGAAGUGGAGGGGGCGG — higher, 0.87
- CCGCCUAACACUGCCAAUGCCGGUCCCAAGCCCGAAUAGAAGUGGAGGGGGCGG — higher, 0.78
- CCGCCUAACACUGCCAAUGCCGGUCCCAAGCCCGCAUAGAAGUGGAGGGGGCGG — higher, 0.22
- CCGCCUAACACUGCCAAUGCCGGUCCCAAGCCCAGAUAGAAGUGGAGGGGGCGG — higher, 0.8
- CCGCCUAACACUGCCAAUGCCGGUCCCAAGCCCUGAUAGAAGUGGAGGGGGCGG — higher, 0.68
- CCGCCUAACACUGCCAAUGCCGGUCCCAAGCCCCGAUAGAAGUGGAGGGGGCGG — higher, 0.42
- CCGCCUAACACUGCCAAUGCCGGUCCCAAGCCCGGAUAGAAGUGGAAGGGGCGG — higher, 0.13
- CCGCCUAACACUGCCAAUGCCGGUCCCAAGCCCGGAUAGAAGUGGAUGGGGCGG — higher, 0.13
- CCGCCUAACACUGCCAAUGCCGGUCCCAAGCCCGGAUAGAAGUGGACGGGGCGG — higher, 0.09
- CCGCCUAACACUGCCAAUGUCGGUCCCAAGCCCGGAUAGAAGUGGAGGGGGCGG — higher, 0.96
- CCGCCUAACACUGCCAAUGGCGGUCCCAAGCCCGGAUAGAAGUGGAGGGGGCGG — higher, 0.13
- CCGCCUAACACUGCCAAUGACGGUCCCAAGCCCGGAUAGAAGUGGAGGGGGCGG — higher, 0.91
- CCGCCUAACACUGCCAAUGCCGGUCCCAAGCCCGGAUAGAACUGGAGGGGGCGG — higher, 0.16
- CCGCCUAACACUGCCAAUGCCGGUCCCAAGCCCGGAUAGAAUUGGAGGGGGCGG — higher, 0.08
- CCGCCUAACACUGCCAAUGCCGGUCCCAAGCCCGGAUAGAAAUGGAGGGGGCGG — higher, 0.37
- CCGCCUAACACUGCCAAUACCGGUCCCAAGCCCGGAUAGAAGUGGAGGGGGCGG — higher, 0.7
- CCGCCUAACACUGCCAAUCCCGGUCCCAAGCCCGGAUAGAAGUGGAGGGGGCGG — higher, 0.31
- CCGCCUAACACUGCCAAUUCCGGUCCCAAGCCCGGAUAGAAGUGGAGGGGGCGG — higher, 0.26
- CCGCCUAACACUGCCAAUGCCGGUCCCAAGCACGGAUAGAAGUGGAGGGGGCGG — higher, 0.08
- CCGCCUAACACUGCCAAUGCCGGUCCCAAGCUCGGAUAGAAGUGGAGGGGGCGG — higher, 0.1
- CCGCCUAACACUGCCAAUGCCGGUCCCAAGCGCGGAUAGAAGUGGAGGGGGCGG — higher, 0.14
- CCGCCUAACACUGCCAAUGCCCGUCCCAAGCCCGGAUAGAAGUGGAGGGGGCGG — higher, 0.08
- CCGCCUAACACUGCCAAUGCCAGUCCCAAGCCCGGAUAGAAGUGGAGGGGGCGG — higher, 0.95
- CCGCCUAACACUGCCAAUGCCUGUCCCAAGCCCGGAUAGAAGUGGAGGGGGCGG — higher, 0.26
